The nature of series [1]: Solubility in water at 1 mg at 25 degC by HPLC analysis. In kind it is physicochemical. A digest of the protocol: (§1)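 Solubility determined in water or 0.067 M phosphate buffer at pH 5.8, 6.8 and 7.4. Values are reported in mg/mL; ND means below the detection limit.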
The nature of series [2]: Solubility in pH 5.8 phosphate buffer at 1 mg at 25 degC by HPLC analysis. It is filed as physicochemical. The gist of the method:
as §1

Series [3] in a line: Solubility in pH 6.8 phosphate buffer at 1 mg at 25 degC by HPLC analysis. In kind it is physicochemical. As to conditions: phosphate buffer, read-out: solubility. A digest of the protocol:
as §1

Series [4] is described as follows: Solubility in pH 7.4 phosphate buffer at 1 mg at 25 degC by HPLC analysis. It is filed as physicochemical. A digest of the protocol: as §1
Series [5] in a line: AUC in C57BL/6 mouse plasma at 100 mg/kg, po measured from 5 mins to 24 hrs by HPLC analysis. It is filed as ADME, organism-based. Also noted: time upper 24 hr, dose 100 mg/kg, time lower 0.083 hr, route oral. A digest of the protocol: (§2)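 Male C57BL/6 mice, n=3. Dosing 20 mg/kg i.v. or 100 mg/kg p.o. of parent; prodrug p.o. at 100 or 200 mg/kg. The parent compound was measured in blood/plasma and in liver from 5 min onward. Readouts were Cmax, Tmax, t1/2, CL, AUC and oral bioavailability.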

A short description of series [6]: AUC in C57BL/6 mouse plasma at 200 mg/kg, po measured from 5 mins to 24 hrs by HPLC analysis. In kind it is ADME, organism-based. More on the design: time 0.083-24 hr, dose 200 mg/kg, route oral. The gist of the method:
as §2

A short description of series [7]: AUC in C57BL/6 mouse liver at 100 mg/kg, po measured from 5 mins to 24 hrs by HPLC analysis. Also noted: time 0.083-24 hr, dose 100 mg/kg, route oral. Conditions: in vivo. It is filed as ADME, organism-based. The gist of the method: as §2
A short description of series [8]: AUC in C57BL/6 mouse liver at 200 mg/kg, po measured from 5 mins to 24 hrs by HPLC analysis. It is filed as ADME, organism-based. Also noted: time upper 24 hr, dose 200 mg/kg, time lower 0.083 hr, route oral. Conditions: in vivo. A digest of the protocol:
as §2

Series [9] can be described thus: Tmax in C57BL/6 mouse blood at 100 mg/kg, po measured from 5 mins to 24 hrs by HPLC analysis. It is filed as ADME, organism-based. A digest of the protocol:
(§3)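 Male C57BL/6 mice, single oral dose of prodrug at 100 or 200 mg/kg; blood and liver levels of the parent compound measured over time; N=3; Tmax taken from the concentration–time profiles.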

A short description of series [10]: Tmax in C57BL/6 mouse blood at 200 mg/kg, po measured from 5 mins to 24 hrs by HPLC analysis. It is filed as ADME, organism-based. The gist of the method: as §3
Series [11] can be described thus: Cmax in C57BL/6 mouse blood at 100 mg/kg, po measured from 5 mins to 24 hrs by HPLC analysis. In kind it is ADME, organism-based. More on the design: dose 100 mg/kg, route oral. The gist of the method: as §2
Series [12] can be described thus: Cmax in C57BL/6 mouse blood at 200 mg/kg, po measured from 5 mins to 24 hrs by HPLC analysis. It is filed as ADME, organism-based. Also noted: dose 200 mg/kg, route oral. The gist of the method:
as §2

Series [13] is described as follows: Tmax in C57BL/6 mouse liver at 100 mg/kg, po measured from 5 mins to 24 hrs by HPLC analysis. It is filed as ADME, organism-based. The gist of the method: as §3
The nature of series [14]: Tmax in C57BL/6 mouse liver at 200 mg/kg, po measured from 5 mins to 24 hrs by HPLC analysis. It is filed as ADME, organism-based. The gist of the method:
as §3

Series [15] in a line: Cmax in C57BL/6 mouse liver at 100 mg/kg, po measured from 5 mins to 24 hrs by HPLC analysis. In kind it is ADME, organism-based. Also noted: dose 100 mg/kg, route oral. As to conditions: in vivo. The gist of the method:
as §2

The nature of series [16]: Cmax in C57BL/6 mouse liver at 200 mg/kg, po measured from 5 mins to 24 hrs by HPLC analysis. It is filed as ADME, organism-based. More on the design: dose 200 mg/kg, route oral. Conditions: in vivo. A digest of the protocol: as §2
Series [17] is described as follows: Oral bioavailability in C57BL/6 mouse liver at 100 mg/kg measured from 5 mins to 24 hrs by HPLC analysis. It is filed as ADME, organism-based. The gist of the method:
as §2

Series [18] can be described thus: Oral bioavailability in C57BL/6 mouse liver at 200 mg/kg measured from 5 mins to 24 hrs by HPLC analysis. It is filed as ADME, organism-based. The gist of the method: as §2
Series [19] in a line: Drug level in C57BL/6 mouse liver at 100 mg/kg, po measured after 5 mins by HPLC analysis. It is filed as ADME, organism-based. Conditions: in vivo.
Series [20] can be described thus: Half life in mouse plasma by HPLC analysis. As to conditions: in vitro.

Some results are limits rather than exact numbers.

For `Cc1cc(Nc2nn(C3CC3)c3cnc(S(=O)(=O)N4CCC(OC(=O)CN(C)C)CC4)cc23)ccc1F.O=C(O)CC(O)(CC(=O)O)C(=O)O`, the solubility in series [1] amounted to 8130 µg/mL; in series [2] it was 7600 µg/mL; in series [3], 6650 µg/mL; in [4] it was 31 µg/mL. Moreover, the AUC in [5] turned out to be 7010 ng·h/mL; in series [6], 21100 ng·h/mL; in [7] it was 306 nmol·h/g; in [8], 482 nmol·h/g. Besides, the time of peak concentration (Tmax) in [9] was found to be 1 h; in series [10], 1 h; in series [13] it was 2 h; in [14], 4 h. The Cmax came out at 3.73 µM in series [11], 8.84 µM in series [12], 40 nmol/g in series [15] and 59 nmol/g in series [16]. Further, the bioavailability in series [17] was found to be 87.6%; in [18], 132%. Moreover, the Drug uptake in [19] is greater than 10 nmol/g. This compound had a half-life in series [20] of 0.783 h.
